Molecules are shown by their SMILES.

Broadly, the IC50 is the concentration that gives 50% inhibition. The low end stands for inhibition by little substance, the high end for a need for much substance.

One data set is filed under the species Rattus norvegicus. Description: Clearance rate constant using isolated perfused rat liver (IPRL) assay. The data set is classed as ADME.
In data set [1] the target is T1, Integrin alpha-4/beta-1 (Homo sapiens, UniProt P05556+P13612). Description: Inhibition of VLA-4 to VCAM-1 binding. The data set is classed as protein-complex assay. The method, boiled down:
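Test compounds titrated into a solution of 2-domain VCAM-Fc-Ig, then added to assay wells. Buffer: TBS with 1% BSA, 1 mM MnCl2 and 0.1% Tween. Incubated 2 h at room temperature, then washed. Bound VCAM detected with peroxidase-coupled anti-human Fc. Reported as IC50.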

Data set [2] deals with T1, Integrin alpha-4/beta-1. Description: Inhibition of VLA-4 to VCAM-1 binding in Jurkat cell adhesion assay. Format: cell-based. The method, boiled down: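 Jurkat cells expressing VLA-4 incubated 30 min at 37 °C with test compounds on human 2-domain VCAM-1-Fc, which was immobilised on the plate via anti-human Fc. Plates washed and adherent cells stained with Rose Bengal. Reported as IC50.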

T1 sequence (P05556 whole entry): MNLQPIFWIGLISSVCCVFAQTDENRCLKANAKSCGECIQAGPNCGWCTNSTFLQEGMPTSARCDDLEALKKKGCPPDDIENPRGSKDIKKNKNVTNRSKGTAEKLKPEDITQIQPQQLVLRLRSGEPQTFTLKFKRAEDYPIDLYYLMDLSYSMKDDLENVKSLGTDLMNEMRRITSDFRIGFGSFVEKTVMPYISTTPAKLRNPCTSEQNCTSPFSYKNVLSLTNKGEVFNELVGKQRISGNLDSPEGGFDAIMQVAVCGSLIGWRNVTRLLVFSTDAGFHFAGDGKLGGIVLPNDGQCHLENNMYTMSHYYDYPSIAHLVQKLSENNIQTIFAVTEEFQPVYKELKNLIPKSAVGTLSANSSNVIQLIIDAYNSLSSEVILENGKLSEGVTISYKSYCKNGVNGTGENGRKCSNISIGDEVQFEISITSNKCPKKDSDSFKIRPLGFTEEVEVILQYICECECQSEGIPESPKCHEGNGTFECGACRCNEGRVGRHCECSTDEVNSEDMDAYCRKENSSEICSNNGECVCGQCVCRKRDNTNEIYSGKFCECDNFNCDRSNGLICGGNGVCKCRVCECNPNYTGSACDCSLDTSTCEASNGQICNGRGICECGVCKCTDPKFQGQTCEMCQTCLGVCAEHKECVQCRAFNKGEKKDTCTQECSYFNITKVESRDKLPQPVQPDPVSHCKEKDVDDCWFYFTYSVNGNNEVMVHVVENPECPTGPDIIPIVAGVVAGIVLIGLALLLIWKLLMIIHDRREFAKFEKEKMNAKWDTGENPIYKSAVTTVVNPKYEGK
T1 sequence (P13612 whole entry): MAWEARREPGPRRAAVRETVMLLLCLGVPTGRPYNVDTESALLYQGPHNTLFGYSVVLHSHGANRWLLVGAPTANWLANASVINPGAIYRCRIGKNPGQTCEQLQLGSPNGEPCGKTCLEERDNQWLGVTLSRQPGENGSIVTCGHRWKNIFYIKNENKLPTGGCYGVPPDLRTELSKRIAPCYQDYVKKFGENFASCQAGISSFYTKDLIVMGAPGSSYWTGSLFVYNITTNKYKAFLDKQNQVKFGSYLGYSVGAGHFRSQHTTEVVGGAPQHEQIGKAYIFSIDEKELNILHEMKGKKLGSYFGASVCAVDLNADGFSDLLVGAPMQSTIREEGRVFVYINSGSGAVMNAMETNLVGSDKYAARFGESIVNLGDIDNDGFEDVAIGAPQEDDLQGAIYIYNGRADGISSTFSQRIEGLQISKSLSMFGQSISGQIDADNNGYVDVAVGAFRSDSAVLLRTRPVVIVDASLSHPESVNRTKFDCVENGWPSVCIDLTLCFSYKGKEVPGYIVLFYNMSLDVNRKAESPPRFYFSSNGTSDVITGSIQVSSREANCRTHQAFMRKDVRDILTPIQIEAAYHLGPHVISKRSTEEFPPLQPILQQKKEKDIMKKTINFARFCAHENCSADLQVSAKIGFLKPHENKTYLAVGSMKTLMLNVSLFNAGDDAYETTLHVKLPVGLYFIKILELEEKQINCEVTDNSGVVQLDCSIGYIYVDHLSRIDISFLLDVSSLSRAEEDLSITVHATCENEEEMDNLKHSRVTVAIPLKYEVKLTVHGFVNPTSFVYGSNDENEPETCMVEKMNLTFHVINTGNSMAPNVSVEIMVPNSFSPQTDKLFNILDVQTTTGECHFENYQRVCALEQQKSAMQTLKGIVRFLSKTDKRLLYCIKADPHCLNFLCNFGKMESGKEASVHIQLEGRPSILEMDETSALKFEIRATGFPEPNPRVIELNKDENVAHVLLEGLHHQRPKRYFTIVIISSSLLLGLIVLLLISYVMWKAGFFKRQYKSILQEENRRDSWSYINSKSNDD

Regarding `CC(C)(C)C(=O)N/C(=C\c1ccc(NC(=O)c2c(Cl)cccc2Cl)cc1)C(=O)O`, the k in the data set listed under Rattus norvegicus turned out to be 4.8 h⁻¹. Besides, the IC50 on Integrin alpha-4/beta-1 [1] is 50 nM; on Integrin alpha-4/beta-1 [2] it was 3700 nM.

In the data set filed under Rattus norvegicus, `CC(=O)N1CSC[C@@H]1C(=O)N/C(=C\c1ccc(NC(=O)c2c(Cl)cccc2Cl)cc1)C(=O)O` came in with a k of 3.9 h⁻¹. The IC50 at Integrin alpha-4/beta-1 [1] was 5 nM; on Integrin alpha-4/beta-1 [2] it was 140 nM.

For `CC(=O)N1CSC[C@@H]1C(=O)N/C(=C/c1ccc(NC(=O)c2c(Cl)cccc2Cl)cc1)C(=O)O`, the k in the data set listed under Rattus norvegicus came to 0.7 h⁻¹. Further, the IC50 came out at 400 nM at Integrin alpha-4/beta-1 [1] and 29000 nM on Integrin alpha-4/beta-1 [2].

Compound `O=C(O)/C(=C\c1ccc(NC(=O)c2c(Cl)cncc2Cl)cc1)NC(=O)c1cccnc1Cl` registered a k in the data set filed under Rattus norvegicus of 1.5 h⁻¹. In addition, the IC50 on Integrin alpha-4/beta-1 [1] came out at 66 nM; at Integrin alpha-4/beta-1 [2] it was 8500 nM.

Turning to `CC(C)(C)C(=O)N/C(=C/c1ccc(NC(=O)c2c(Cl)cccc2Cl)cc1)C(=O)O`, the figures for the IC50 at Integrin alpha-4/beta-1 [1] and at Integrin alpha-4/beta-1 [2] were 2700 nM and 80000 nM, respectively.

Turning to `CC(=O)N1CSC[C@H]1C(=O)N/C(=C\c1ccc(OCc2ccccc2)cc1)C(=O)O`, the k in the data set filed under Rattus norvegicus stood at 3.8 h⁻¹. Further, the IC50 on Integrin alpha-4/beta-1 [1] turned out to be 2200 nM; on Integrin alpha-4/beta-1 [2], 71000 nM.

Compound `CC(=O)N1CSC[C@@H]1C(=O)N/C(=C\c1ccc(NC(=O)c2c(Cl)cncc2Cl)cc1)C(=O)O` came in with a k in the data set listed under Rattus norvegicus of 4.4 h⁻¹. In addition, the figures for the IC50 on Integrin alpha-4/beta-1 [1] and at Integrin alpha-4/beta-1 [2] were 2 nM and 25 nM, respectively.

Turning to `CC(=O)N1CSC[C@@H]1C(=O)N/C(=C/c1ccc(NC(=O)c2c(Cl)cncc2Cl)cc1)C(=O)O`, in the data set listed under Rattus norvegicus, the k came out at 1.2 h⁻¹. Also, the IC50 at Integrin alpha-4/beta-1 [1] came out at 60 nM; at Integrin alpha-4/beta-1 [2], 200 nM.

Consider `O=C(O)/C(=C/c1ccc(OCc2c(Cl)cccc2Cl)cc1)NC(=O)c1cccnc1Cl`, for which the k in the data set listed under Rattus norvegicus came to 3.7 h⁻¹. Further, the results for the IC50 on Integrin alpha-4/beta-1 [1] and at Integrin alpha-4/beta-1 [2] were 220 nM and 7100 nM, respectively.

In the case of `CC(=O)N1CSC[C@H]1C(=O)N/C(=C/c1ccc(OCc2ccccc2)cc1)C(=O)O`, the k in the data set filed under Rattus norvegicus was determined as 0.6 h⁻¹. For the same compound, the half-inhibitory concentration (IC50) at Integrin alpha-4/beta-1 [1] is 1500 nM; at Integrin alpha-4/beta-1 [2], 20000 nM.

`O=C(O)C1=Cc2ccc(NC(=O)c3c(Cl)cncc3Cl)cc2NC(c2cccnc2Cl)=N1` showed a k in the data set listed under Rattus norvegicus of 5.3 h⁻¹. For the same compound, the IC50 on Integrin alpha-4/beta-1 [1] is 55 nM; at Integrin alpha-4/beta-1 [2] it was 410 nM.

For `CC(=O)N1CSC[C@@H]1C(=O)N/C(=C\c1ccc(OCc2c(Cl)cccc2Cl)cc1)C(=O)O`, in the data set filed under Rattus norvegicus, the k stood at 4.1 h⁻¹. The values for the IC50 at Integrin alpha-4/beta-1 [1] and at Integrin alpha-4/beta-1 [2] were 2800 nM and 5000 nM, respectively.

Turning to `O=C(O)/C(=C/c1ccc(OCc2c(Cl)cncc2Cl)cc1)NC(=O)c1cccnc1Cl`, the IC50 turned out to be 140 nM at Integrin alpha-4/beta-1 [1] and 14000 nM on Integrin alpha-4/beta-1 [2].

`O=C(O)/C(=C/c1ccc(NC(=O)c2c(Cl)cncc2Cl)cc1)NC(=O)c1cccnc1Cl`: the k in the data set listed under Rattus norvegicus was 3.9 h⁻¹. The IC50 on Integrin alpha-4/beta-1 [1] is 1.4 nM; at Integrin alpha-4/beta-1 [2], 70 nM.

As to `CC(=O)N1CSCC1C(=O)N/C(=C/c1ccc(OCc2c(Cl)cccc2Cl)cc1)C(=O)O` (stereo not drawn), the k in the data set listed under Rattus norvegicus worked out at 0.4 h⁻¹. In addition, the IC50 on Integrin alpha-4/beta-1 [1] turned out to be 7400 nM; at Integrin alpha-4/beta-1 [2] it was 83000 nM.

(Values after ChEMBL document CHEMBL1136610, “Dehydrophenylalanine derivatives as VLA-4 integrin antagonists” (Bioorg Med Chem Lett, 2003).)
